Results on three compounds are retold here after ChEMBL document CHEMBL4270541, “Synthesis and antimicrobial evaluation of amino sugar-based naphthoquinones and isoquinoline-5,8-diones and their halogenated compounds” (Eur J Med Chem, 2018).

In brackets after ≈: the same amount, converted by molar mass. Activity calls are given as the source filed them. The calls are words filed in the database; no cut-off is given here. Where only a bound is given, the exact number is not on record here.

Data set [1] concerns Enterococcus faecalis. Kind of data set: Antimicrobial activity against Enterococcus faecalis INCQS 00234 ATCC 29212 assessed as zone of inhibition at 5 mg/ml after 18 to 24 hrs by disc diffusion method. Type of data set: functional. The settings on record: ATCC 29212 INCQS 00234, read-out: IZ.
Data set [2] relates to Staphylococcus epidermidis. The data set can be described thus: Antimicrobial activity against Staphylococcus epidermidis INCQS 00016 ATCC 12228 at 256 ug/ml after 24 hrs by microdilution assay. Type of data set: functional, organism-based. The conditions noted are these: ATCC 12228 INCQS 00016. On the technique in general: In broth dilution the organism is exposed to a series of concentrations in liquid medium.

In data set [3] the test system is Pseudomonas aeruginosa. Kind of data set: Bactericidal activity against Pseudomonas aeruginosa INCQS 00099 ATCC 27853 incubated for 24 hrs followed by transfer of microbial suspension to agar plates and measured after 24 hrs post transfer by resazurin dye-based colorimetric analysis. Type of data set: functional. The settings on record: INCQS 00099 ATCC 27853, 24 h, read-out: MBC99.9. The gist of the method: (§1)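 For MBC, 10 µL from each clear MIC well was plated on agar and incubated 24 h at 37°C. MBC is the minimum concentration inhibiting 99.9% of growth. […] Triplicate.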

The subject of data set [4] is Staphylococcus aureus. Kind of data set: Bactericidal activity against Staphylococcus aureus INCQS 00015 ATCC 25923 at 256 ug/ml incubated for 24 hrs followed by transfer of microbial suspension to agar plates and measured after 24 hrs post transfer by resazurin dye-based colorimetric analysis. Type of data set: functional, organism-based. The gist of the method: as §1

Data set [5] has as its system Staphylococcus epidermidis. Kind of data set: Bactericidal activity against Staphylococcus epidermidis INCQS 00016 ATCC 12228 at 256 ug/ml incubated for 24 hrs followed by transfer of microbial suspension to agar plates and measured after 24 hrs post transfer by resazurin dye-based colorimetric analysis. Type of data set: functional, organism-based. The settings on record: ATCC 12228 INCQS 00016. The gist of the method:
as §1
In general terms: The colour change of resazurin is a common sign of viable cells or microbes.

The test system of data set [6] is Escherichia coli. The data set can be described thus: Ratio of MBC99.9 to MIC for Escherichia coli INCQS 00033 ATCC 25922. Type of data set: functional, ATCC 25922 INCQS 00033. In short, it runs like this: (§2)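 MBC/MIC ratio from the 24 h, 37°C microdilution MIC and the agar-plating MBC (99.9% growth inhibition). A ratio ≤2 was classed as bactericidal and ≥4 as bacteriostatic.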

A short description of data set [7]: Hemolytic activity against human erythrocytes assessed as hemolysis at 200 ug/ml after 3 hrs by spectrophotometric analysis relative to control. Type of data set: ADME, cell-based, Erythrocyte. The settings on record: read-out: Activity. The gist of the method:
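Erythrocytes collected in citrate tubes, washed three times with PBS pH 7.4 by centrifugation and resuspended in PBS. Incubated with compounds at 200 µg/mL for 3 h at 37°C. Released hemoglobin was read in the supernatant at 545 nm against 1% Triton X-100 (complete lysis) and 1% DMSO (negative control). Below 10% hemolysis was taken as hemocompatible. Three independent experiments.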

Data set [8] has as its system Staphylococcus aureus. Kind of data set: Antimicrobial activity against methicillin-resistant Staphylococcus aureus BMB9393 assessed as zone of inhibition at 5 mg/ml after 18 to 24 hrs by disc diffusion method. Type of data set: functional. The conditions noted are these: read-out: IZ. (In agar diffusion tests the substance spreads into inoculated agar from a disc or well.)

The test system of data set [9] is Staphylococcus aureus. Kind of data set: Antimicrobial activity against methicillin-resistant Staphylococcus aureus BMB9393 at 256 ug/ml after 24 hrs by microdilution assay. Type of data set: functional, organism-based.
The test system of data set [10] is Pseudomonas aeruginosa. The data set can be described thus: Ratio of MBC99.9 to MIC for Pseudomonas aeruginosa INCQS 00099 ATCC 27853. Type of data set: functional. The gist of the method: as §2
Data set [11] relates to Klebsiella pneumoniae. The data set can be described thus: Antimicrobial activity against Klebsiella pneumoniae INCQS 00083 ATCC 4352 assessed as zone of inhibition at 5 mg/ml after 18 to 24 hrs by disc diffusion method. Type of data set: functional. The conditions noted are these: read-out: IZ.
Data set [12] concerns Escherichia coli. The data set can be described thus: Antimicrobial activity against Escherichia coli INCQS 00033 ATCC 25922 after 24 hrs by microdilution assay. Type of data set: functional. The conditions noted are these: ATCC 25922 INCQS 00033, 24 h.
The subject of data set [13] is Escherichia coli. Kind of data set: Bactericidal activity against Escherichia coli INCQS 00033 ATCC 25922 incubated for 24 hrs followed by transfer of microbial suspension to agar plates and measured after 24 hrs post transfer by resazurin dye-based colorimetric analysis. Type of data set: functional. The conditions noted are these: ATCC 25922 INCQS 00033, 24 h, read-out: MBC99.9. The gist of the method:
as §1

Data set [14] concerns Pseudomonas aeruginosa. Kind of data set: Antimicrobial activity against Pseudomonas aeruginosa INCQS 00099 ATCC 27853 after 24 hrs by microdilution assay. Type of data set: functional. The conditions noted are these: INCQS 00099 ATCC 27853, 24 h.
Data set [15] deals with Staphylococcus aureus. The data set can be described thus: Antimicrobial activity against Staphylococcus aureus INCQS 00015 ATCC 25923 assessed as zone of inhibition at 5 mg/ml after 18 to 24 hrs by disc diffusion method. Type of data set: functional. The settings on record: read-out: IZ.
For data set [16], the system named is Staphylococcus aureus. The data set can be described thus: Bactericidal activity against methicillin-resistant Staphylococcus aureus BMB9393 at 256 ug/ml incubated for 24 hrs followed by transfer of microbial suspension to agar plates and measured after 24 hrs post transfer by resazurin dye-based colorimetric analysis. Type of data set: functional, organism-based. The gist of the method:
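From MIC wells with no visible growth, 10 µL is transferred to agar plates and incubated 24 h at 37°C. MBC is the minimum concentration inhibiting 99.9% of growth. […] Triplicate.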

Data set [17] has as its system Pseudomonas aeruginosa. The data set can be described thus: Antimicrobial activity against Pseudomonas aeruginosa INCQS 00099 ATCC 27853 assessed as zone of inhibition at 5 mg/ml after 18 to 24 hrs by disc diffusion method. Type of data set: functional. The settings on record: read-out: IZ.
Data set [18] deals with Staphylococcus epidermidis. The data set can be described thus: Antimicrobial activity against Staphylococcus epidermidis INCQS 00016 ATCC 12228 assessed as zone of inhibition at 5 mg/ml after 18 to 24 hrs by disc diffusion method. The conditions noted are these: ATCC 12228 INCQS 00016, read-out: IZ. Type of data set: functional.
Data set [19] deals with Escherichia coli. The data set can be described thus: Antimicrobial activity against Escherichia coli INCQS 00033 ATCC 25922 assessed as zone of inhibition at 5 mg/ml after 18 to 24 hrs by disc diffusion method. The settings on record: ATCC 25922 INCQS 00033, read-out: IZ. Type of data set: functional.
The test system of data set [20] is Proteus mirabilis. Kind of data set: Antimicrobial activity against Proteus mirabilis INCQS 00095 ATCC 15290 assessed as zone of inhibition at 5 mg/ml after 18 to 24 hrs by disc diffusion method. The settings on record: read-out: IZ. Type of data set: functional.
The subject of data set [21] is Staphylococcus simulans. Kind of data set: Bactericidal activity against Staphylococcus simulans INCQS 00254 ATCC 27851 at 256 ug/ml incubated for 24 hrs followed by transfer of microbial suspension to agar plates and measured after 24 hrs post transfer by resazurin dye-based colorimetric analysis. Type of data set: functional, organism-based. The gist of the method: as §1

The subject of data set [22] is Staphylococcus simulans. Kind of data set: Antimicrobial activity against Staphylococcus simulans INCQS 00254 ATCC 27851 assessed as zone of inhibition at 5 mg/ml after 18 to 24 hrs by disc diffusion method. Type of data set: functional. The settings on record: read-out: IZ.
Data set [23] has as its system Staphylococcus simulans. The data set can be described thus: Antimicrobial activity against Staphylococcus simulans INCQS 00254 ATCC 27851 at 256 ug/ml after 24 hrs by microdilution assay. Type of data set: functional, organism-based.
Data set [24] deals with Staphylococcus aureus. The data set can be described thus: Antimicrobial activity against Staphylococcus aureus INCQS 00015 ATCC 25923 at 256 ug/ml after 24 hrs by microdilution assay. Type of data set: functional, organism-based.

In general, MIC refers to the lowest concentration that inhibits growth of the organism. In the case of `CC1(C)O[C@H]2O[C@H](CNC3=C(Br)C(=O)c4ccccc4C3=O)[C@H](O)[C@H]2O1`, the zone of inhibition at 5000 µg/mL in data set [1] was 0 mm; in [8], 0 mm; in data set [11], 0 mm; in [15], 8 mm; in data set [17], 16 mm; in data set [18] it was 10 mm. The zone of inhibition at 5000 µg/mL is 12 mm in data set [19], 0 mm in data set [20] and 9 mm in [22]. Further, the result in [2], in data set [4], in data set [5], in data set [9], in data set [16] and in data set [21] was inactive. The outcome in data set [23] and in data set [24] was inactive. The MBC in data set [3] and in data set [13] was 16 µg/mL (≈ 37.7 µM) throughout. Further, the Ratio in data set [6] and in [10] was 1 each time. Besides, the hemolysis at 3 h, 200 ug/ml in [7] is below 10%. Moreover, the MIC in [12] and in data set [14] was 16 µg/mL (≈ 37.7 µM) throughout.

As to `CO[C@@H]1O[C@H](CNC2=C(Cl)C(=O)c3ccccc3C2=O)[C@H]2OC(C)(C)O[C@@H]12`, the zone of inhibition at 5000 µg/mL in [1] is 0 mm; in data set [8], 0 mm; in data set [11] it was 0 mm; in data set [15] it was 0 mm; in data set [17], 9 mm; in data set [18], 9 mm. The zone of inhibition at 5000 µg/mL in [19] was determined as 10 mm; in data set [20], 0 mm; in [22] it was 7 mm. Moreover, the result in data set [2], in data set [4], in data set [5], in data set [9], in [16] and in [21] was inactive. Also, the result in [23] and in [24] was inactive. Besides, the values for the MBC in data set [3] and in data set [13] were 32 µg/mL (≈ 81.3 µM) and 8 µg/mL (≈ 20.3 µM), respectively. Moreover, the Ratio in data set [6] is given as 1. For the same compound, the hemolysis at 3 h, 200 ug/ml in data set [7] was below 10%. Moreover, the MIC in [12] came to 8 µg/mL (≈ 20.3 µM); in data set [14] it was 32 µg/mL (≈ 81.3 µM).

For the compound `CO[C@@H]1O[C@H](CNC2=C(Br)C(=O)c3ccccc3C2=O)[C@H]2OC(C)(C)O[C@@H]12`, the zone of inhibition at 5000 µg/mL in data set [1] was 0 mm; in data set [8] it was 0 mm; in data set [11] it was 0 mm; in data set [15], 8 mm; in data set [17], 13 mm; in data set [18], 10 mm. Besides, the zone of inhibition at 5000 µg/mL in data set [19] is 16 mm; in [20] it was 0 mm; in [22] it was 8 mm. The result in data set [2], in [4], in data set [5], in data set [9], in data set [16] and in [21] was inactive. Further, the result in [23] and in data set [24] was inactive. Moreover, the MBC was 34 µg/mL (≈ 77.6 µM) in data set [3] and 32 µg/mL (≈ 73 µM) in data set [13]. In addition, the Ratio in [6] and in [10] was 1 each time. In data set [7], the hemolysis at 3 h, 200 ug/ml is below 10%. Moreover, the MIC turned out to be 32 µg/mL (≈ 73 µM) in data set [12] and 64 µg/mL (≈ 146 µM) in [14].
